# Smad3 FoxH1 inh = Smad3 (human) transcription factor binding inhibition. P84022. TR-FRET Smad3/Dy647-FoxH1 peptide binding, europium anti-His. inhibition, % at 25 µM. 88,000 tested, 0.29% active. AID 630;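 active means compounds that reduce the energy-transfer binding signal between the protein and its labelled peptide by more than half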;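 further: 0% = Smad3 plus labelled peptide maximal FRET and 100% = peptide-only background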
# Mac1 fbg inh = blocks human CD11b/CD18 adhesion to fibrinogen; P05107+P11215; K562 CD11b/CD18 adhesion to fibrinogen, ATPlite luminescence; Mn2+ added to activate the integrin; inhibition, % at 10 µM; 93,000 tested, 0.54% active;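 active means primary inhibition of 50% or more at 10 µM, then 40% or more on retest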
# sEH act = activators of human soluble epoxide hydrolase | AID 717 | purified human sEH enzymatic activity, activator screen | 91,000 tested, 0.04% active | activation, % at 2 µM; in the data active means activation above about 37%
# Target sequence (P34913 whole entry, looked up): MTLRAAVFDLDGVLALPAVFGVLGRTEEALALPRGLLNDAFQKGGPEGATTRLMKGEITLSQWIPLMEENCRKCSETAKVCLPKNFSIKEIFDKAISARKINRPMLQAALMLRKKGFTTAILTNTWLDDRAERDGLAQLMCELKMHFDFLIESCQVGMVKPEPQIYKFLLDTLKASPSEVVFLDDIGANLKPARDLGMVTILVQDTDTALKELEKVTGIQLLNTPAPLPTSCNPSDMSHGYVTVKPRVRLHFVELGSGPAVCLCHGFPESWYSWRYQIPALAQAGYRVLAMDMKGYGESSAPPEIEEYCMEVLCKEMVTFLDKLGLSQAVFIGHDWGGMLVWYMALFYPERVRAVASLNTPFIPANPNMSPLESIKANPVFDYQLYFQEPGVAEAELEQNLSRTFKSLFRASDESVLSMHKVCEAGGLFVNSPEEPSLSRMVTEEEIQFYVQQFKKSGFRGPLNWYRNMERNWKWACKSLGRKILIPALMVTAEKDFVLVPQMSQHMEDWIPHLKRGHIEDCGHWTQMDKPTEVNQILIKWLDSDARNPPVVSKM
# sEH inhibitor = soluble epoxide hydrolase (human) inhibition. P34913. recombinant human sEH enzymatic activity assay. inhibition, % at 2 µM. 91,000 tested, 0.34% active. AID 707; in the data active means inhibition above about 80%
# Rev-RRE block = HIV Rev-RRE protein-RNA interaction inhibition; P05866; Rev peptide-RRE RNA binding, FRET; inhibition, % at 8 µM; 97,000 tested, 0.79% active; AID 704;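 active means inhibition above the screen-wide mean plus 3 SD, cut at about 35% in these data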;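 further: 0% = median DMSO wells and 100% = median Neomycin B control wells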
#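 Test system – labelled RRE RNA duplex and labelled Rev peptide · Reagent – labelled Rev peptide · Doses – one concentration, 8 µM nominal · Incubation – 5 + 15 min at 25 °C · Signal – FRET fluorescence readout · Read-out basis – % inhibition of FRET ratio versus controls · Control set – DMSO wells as 0% and neomycin B wells as 100% inhibition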
# Mac1 fbg enh = enhancers of human CD11b/CD18 binding to fibrinogen | 93,000 tested, 0.07% active | activation, % at 10 µM | K562 CD11b/CD18 adhesion to fibrinogen, ATPlite luminescence | AID 1499 | P05107+P11215;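 active means 10 µM primary screen giving 50% or more activity, confirmed by 40% or more on retest at that dose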
# Starred values were filed as active, the others as inactive; · = no result shown; [ ] = remark or other dose. Sampled rows, rich in hits. Any-hit rate of the full collection: about 1.6%.
SMILES,Smad3 FoxH1 inh,Mac1 fbg inh,sEH act,sEH inhibitor,Rev-RRE block,Mac1 fbg enh
COc1cccc(CNCCc2c[nH]c3ccccc23)c1OCc1ccccc1,·,60*,·,·,·,1
CN(C)Cc1c(O)ccc2[nH]cnc12,-3,-32,-1,0,10,-2
Cc1cc(Cc2cc(Cc3cc(C)cc(C(C)(C)C)c3O)c(C)cc2C)c(O)c(C(C)(C)C)c1,-8,·,·,·,·,·
O=[N+]([O-])c1ccc(N/N=C/c2c[nH]c3ccccc23)cc1,·,·,-5,9,58*[fluorescence artefact?],·
N#Cc1c(-c2ccccc2)cc(-c2ccco2)c(C#N)c1N,-3,1,4,-3,37*,80
Nc1nc2c(ncn2[C@@H]2CC[C@@H](CO)O2)c(=O)n1C(=O)c1ccccc1,1,·,·,·,·,·
O=S(=O)(Nc1nnc(-c2ccccc2)s1)c1ccc(Cl)cc1,7,86*,0,0,-3,-10
COc1ccc(NS(=O)(=O)c2cc([N+](=O)[O-])ccc2N/N=C\c2c(C)[nH]c3ccccc23)cc1,·,14,4,-3,44*,-3
N[C@@H]1[C@H](C(=O)O)[C@@H]2C=C[C@H]1C2,2,·,·,·,·,·
COc1ccc(S(=O)(=O)c2c(N)n(Cc3ccco3)c3nc4ccccc4nc23)cc1,9,-1,10,-10,53*,86
O=C(CCn1c(=O)[nH]c2ccsc2c1=O)Nc1ccc(F)c(F)c1,·,·,7,-10,5,·
O=C(Nc1ccccc1N1CCOCC1)c1ccccc1NS(=O)(=O)c1ccc(F)c(F)c1,·,75*,-50,51,1,-4
O=C(O)CCSCc1ccc(I)cc1,-8,·,·,·,·,·
CC1=NN(c2ccc(S(=O)(=O)O)cc2)C(=O)/C1=C\c1ccc(Cl)cc1,-1,·,·,·,·,·
COc1ccc(-c2noc(Cc3ccccc3OC)n2)cc1,-3,2,6,-4,8,0
CCN(CC)c1c(-c2ccccc2)c2cc(C)ccc2[nH]c1=O,50*[fluorescence artefact?],·,·,·,·,·
CC1(C)CC(=O)C=C(NNC(=O)c2ccccc2O)C1,·,·,-9,10,36*,·
O=c1ccc2cc3c([nH]c4ccc(Br)cc43)oc-2c1O,-7,-24,10,-4,37*,4
C/C(CC/C(C)=N/O)=N\O,16,·,·,·,·,·
COc1ccc(NC(=O)N2CCCC(c3nc(-c4ccc(C(C)C)cc4)no3)C2)cc1 (configuration not stated),0,87,-92,92*,8,-8
N#C[C@@H]1[C@@H]2C(=O)N(c3ccc4c(c3)OCCO4)C(=O)[C@@H]2C2c3ccccc3C=CN21 (some centres not stated),2,·,25,-28,42*,·
CC(=O)c1c(C)[nH]c(C(=O)NCc2ccccc2Cl)c1C,3,·,-85,85*,2,·
Cc1ccc(-c2nn3c(C)nnc3s2)cc1NC(=O)c1ccc(-c2cccc(Cl)c2)o1,-9,-15,7,-9,7,88*
O=c1[nH]c2cc3c(cc2cc1CN(Cc1nnnn1CC1CCCO1)C1CCCCC1)OCO3 (configuration not stated),-7,-4,10,-9,39*,0
CCCCn1cc(C(=O)c2cc(Br)ccc2O)cc(C#N)c1=O,-1,·,-3,5,7,·
SMILES,Smad3 FoxH1 inh,Mac1 fbg inh,sEH act,sEH inhibitor,Rev-RRE block,Mac1 fbg enh
CS(=O)(=O)N(CC(=O)O)Cc1ccccc1,-1,·,·,·,·,·
CCCCn1c(NC(=O)c2ccccc2Cl)c(C#N)c2nc3ccccc3nc21,80*,106*,-5,2,13,-9
O=C1N=C(N2CCOCC2)S/C1=C/c1ccc(-c2ccccc2Cl)o1,·,-8,7,-4,-6,12
Cc1[nH]c2ccccc2c1/C=N/NC(=O)c1cccc(S(=O)(=O)Nc2ccccc2Cl)c1,·,20,·,·,·,12
O=c1[nH]c2cc3c(cc2cc1C(c1nnnn1Cc1ccccc1)N1CCCCCC1)OCCO3 (configuration not stated),16,4,-5,3,41*,-1
O=C1NC(=O)/C(=C\c2ccccc2Oc2ccc(F)c(F)c2)S1,·,85*,-14,11,6,-8
Cc1ccc(OCCN2CCN(c3ncnc4sc(C)c(C)c34)CC2)cc1,16,97*,2,-1,7,-8
CC(C)n1c(N2CCN(CC(=O)NCc3cccs3)CC2)nc2ccccc21,2,-12,0,0,5,2
COc1ccc2nc(N3CCC(C)CC3)c(C#N)cc2c1,1,2,0,0,27,-2
O=C(/C=C/c1ccccc1)C1C(=O)c2ccccc2C1=O,·,87*,·,·,·,-7
O=S(=O)(NCc1cc(-c2ccccc2)no1)c1ccc(Cl)cc1,·,·,-6,8,1,·
CCN(CCO)c1nc(SC)nc2c1sc1nc(-c3ccco3)c3c(c12)CCC3,·,1,-5,8,-31,117*
O=C(Nc1ccc(-c2nc3ccc(NC(=O)c4cccs4)cc3[nH]2)cc1)c1cccs1,54*[fluorescence artefact?],3,12,-15,1,32
O=C(COC(=O)COc1ccc(Cl)cc1)NCc1cccs1,·,1,·,·,·,3
COc1cc(/C=N/NC(=S)Nc2cccc(Cl)c2C)ccc1OCC(=O)N1CC(C)OC(C)C1 (configuration not stated),·,30,·,·,·,9
O=c1[nH][nH]c(=S)c(=O)[nH]1,52*,·,·,·,·,·
NCC(=O)Nc1ccccc1,2,·,·,·,·,·
CCOC(=O)c1sc(N)c(C#N)c1COC(=O)CNC(=O)c1cc(OC)c(OC)c(OC)c1,·,-2,-14,16,53*,2
Cc1ccccc1-c1noc(-c2ccc(Cl)cc2)n1,-8,·,-5,7,4,·
NNC(=O)CCc1ccc2ccc3ccccc3c2c1,36,·,·,·,·,·
N#Cc1cc2c(nc1SC1CCCCC1O)CCCC2 (configuration not stated),93*,·,-11,11,0,·
COc1ccc2nc(NC(=S)N(C)C)sc2c1,-3,60*,-10,9,5,-4
C/C(=N\[N-]C(=[SH+])SCc1ccccc1)c1ccccn1.[Cl][Cu],81*,·,·,·,·,·
NC1=N[C@@H](c2ccc(Cl)cc2)N(c2ccc(S(N)(=O)=O)cc2)C(N)=N1,6,·,·,·,·,·
O=C(O)Cc1c[nH]c2ccc(F)cc12,-1,·,·,·,·,·
COc1ccc(S(=O)(=O)N2CCOCC2)cc1C(=O)Nc1cc(C)on1,-4,-7,8,-7,1,2

# Source: PubChem
